Bioassay records deposited in PubChem by several laboratories.
Compounds with a hit are over-represented: about 1.6% of the library has one in this group of screens.
ABCB1 inh – blocks JC-1 efflux by human ABCB1 transporter. P08183. 190,000 tested, 0.067% active. CCRF-Adr cells, flow cytometry. inhibition, % at 6.6 µM; in the data active = inhibition above about 40%;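 also: 0% = vehicle and 100% = reference inhibitor; higher value means more JC-1 retained so stronger ABCB1 efflux block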
PKD1 inh – PKD1 (human) kinase inhibition. inhibition, % (no concentration beside the values). Q15139. PKD1 kinase fluorescence polarization assay. 200,000 tested, 0.056% active; in the data active = inhibition above about 50%
HSV replic up – increases HSV replication in cells; maximum fold increase; HSV replication augmentation in cells, fold increase; AID 1956; 220,000 tested, 0.005% active; in the data active = maximum fold increase above about 1.5; inconclusive = no clear call, values can overlap the other calls; tested in PC3 cells
PHOSPHO1 inh – inhibitors of human PHOSPHO1 phosphatase | recombinant PHOSPHO1, absorbance phosphatase assay | inhibition, % at 13.3 µM | 290,000 tested, 1.1% active | Q8TCT1; in the data active = inhibition above about 60%
Target sequence (Q8TCT1 whole entry, looked up): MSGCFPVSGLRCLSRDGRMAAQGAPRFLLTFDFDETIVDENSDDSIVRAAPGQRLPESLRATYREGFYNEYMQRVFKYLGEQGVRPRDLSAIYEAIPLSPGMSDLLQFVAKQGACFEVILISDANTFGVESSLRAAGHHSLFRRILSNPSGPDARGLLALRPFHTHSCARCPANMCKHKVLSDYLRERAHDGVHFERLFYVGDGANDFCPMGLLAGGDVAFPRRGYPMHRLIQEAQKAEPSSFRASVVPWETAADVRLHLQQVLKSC
ABCG2 block – blocks JC-1 efflux by human ABCG2 transporter. 190,000 tested, 0.1% active. inhibition, % at 6.6 µM. IgMXP3 cells, flow cytometry. AID 1325;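 active = inhibition above 80%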;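 also: 0% = DMSO and 100% = nicardipine control wells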
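Test system: IgMXP3 cells (ABCG2) mixed with DDAO far-red-labelled CCRF-Adr cells (ABCB1). Reagent: JC-1 transporter substrate. Compound dosing: single test compound dose, 6.6 µM final. Times: 10 min compound exposure, 25 °C. Detection: flow cytometry of retained JC-1 fluorescence. Read-out basis: efflux inhibition in percent versus controls. Controls: nicardipine and DMSO wells.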
p47phox inh – p47phox (human) inhibition | P14598 | p47phox/p22phox peptide binding, fluorescence polarization, 2 h | inhibition, % at 24.7 µM | 220,000 tested, 0.53% active | AID 1274;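 active = inhibition above about 30%, limit read from the data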;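 also: 0% = p47phox with labelled peptide and 100% = labelled peptide alone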
Target sequence (P14598 whole entry, looked up): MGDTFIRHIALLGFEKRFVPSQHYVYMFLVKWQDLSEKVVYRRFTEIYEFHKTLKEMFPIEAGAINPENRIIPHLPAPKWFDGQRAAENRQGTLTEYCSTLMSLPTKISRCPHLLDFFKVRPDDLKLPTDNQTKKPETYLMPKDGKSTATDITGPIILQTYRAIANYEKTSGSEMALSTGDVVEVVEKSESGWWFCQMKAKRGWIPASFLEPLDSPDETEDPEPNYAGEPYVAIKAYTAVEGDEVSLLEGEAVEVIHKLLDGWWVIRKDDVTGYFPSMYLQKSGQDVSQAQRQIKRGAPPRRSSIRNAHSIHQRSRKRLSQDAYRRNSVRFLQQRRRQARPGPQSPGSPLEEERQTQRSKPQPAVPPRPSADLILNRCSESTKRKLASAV
The depositor's hits bear a star; i = inactive; ? = inconclusive; · = not tested or not shown.

SMILES	ABCB1 inh	PKD1 inh	HSV replic up	PHOSPHO1 inh	ABCG2 block	p47phox inh
S=C(Nc1cccnc1)NC1CCCCCCC1	0.1	-11.2	i	-15.4	4.3	-15.2
S=C1Cc2ccccc2C(c2ccc(Cl)cc2)N1 (stereo not drawn)	·	·	·	22.7	·	·
CCOc1cc(/C=C2\C(=O)N(CCc3ccc(OC)c(OC)c3)C(C)=C2C(=O)OC)ccc1O	0.9	6.5	i	20.8	1.3	53.2*
Cc1cc(NC(=O)CSc2nnc(-c3ccc(Br)o3)n2Cc2ccccc2)no1	1.1	-6.0	i	66.1*	3.4	-2.3
COC(=O)C1C(=O)OC(C)(C)C1C(C)C(=O)c1ccc(C)cc1C (stereo not drawn)	-1.0	-3.4	i	60.0*	-3.0	-0.6
COc1ccc(-c2ccc(C#N)c(SCC(=O)Nc3sc4c(c3C#N)CCC4)n2)cc1OC	0.6	0.6	i	8.6	0.3	34.2*
CC(O)/C=C/c1cccc[n+]1C (stereo not drawn)	0.1	2.0	i	83.6*	1.6	-7.3
Cc1ccc(C(=O)c2c3ccc([N+](=O)[O-])cc3[n+]([O-])n2CCC(N)=O)cc1	·	·	·	-10.8	·	·
COc1ccccc1CN1CC(C(=O)N(C)CCOc2ccccc2)CCC1=O (stereo not drawn)	·	·	·	22.2	·	·
COc1ccc(OC)c(Nc2nc(-c3sc(C)nc3C)cs2)c1	-0.9	10.8	i	25.2	8.0	-2.9
COc1ccc2[nH]c3c(C)c4ccncc4c(C)c3c2c1	·	·	i	20.3	·	91.8*
COc1cccc(Nc2nc(-c3sc(C)nc3C)cs2)c1	·	·	·	-7.8	·	·
COc1ccc(C(=S)NC2CCCCC2)cc1	0.6	-6.1	i	88.3*	6.5	-13.5
CCCCCCN1C=CC=C/C1=C/C=C(C#N)C#N	1.0	-4.8	?	-3.4	5.2	-14.0
Cc1nnc(SCC(=O)N2CCN(S(=O)(=O)c3ccccc3)CC2)[nH]c1=O	0.3	-9.9	i	-13.9	0.8	-4.6
Cc1cc(C(=O)CSc2nnc(-c3ccccc3)n2-c2ccccc2)c(C)n1-c1ncn[nH]1	-0.1	-0.9	i	75.3*	0.4	-16.9
Cc1cc(C(F)(F)F)nn1CC(=O)NNC(=S)Nc1ccc(F)cc1	-0.6	-4.8	i	85.8*	2.8	-14.7
O=C(Nc1ccc(-c2cn3ccsc3n2)cc1)C1CC1	0.0	-9.9	i	88.3*	28.5	-64.5
Cc1ccccc1-n1c(-c2ccc3ccccc3n2)n[nH]c1=S	·	·	i	71.4*	·	-13.0
O=c1cc(CSc2nc3ccccc3c(=O)[nH]2)c2ccc(O)cc2o1	0.1	-4.0	i	60.0*	1.9	-20.4
CC(=O)c1cc(F)ccc1OCC(=O)N1CCCc2ccccc21	·	·	·	-9.0	·	·
CN(C)/C=N/C(=S)Nc1ccc(Cl)cc1	0.3	-4.3	i	28.7	2.0	-13.4
C#CC(C)OC(=O)Nc1cnccc1C(F)(F)F (stereo not drawn)	·	·	i	12.3	·	-12.8
Cc1cccc(CN2C(=O)/C(=C\c3ccc(C(=O)NCCCN4CCN(C)CC4)cc3)Oc3ccccc32)c1	·	·	·	6.2	·	·
CN1C(=O)C2(Nc3ccccc3-c3nc4ccccc4n32)c2ccccc21 (stereo not drawn)	2.0	-3.9	i	3.9	2.3	-7.3
SMILES	ABCB1 inh	PKD1 inh	HSV replic up	PHOSPHO1 inh	ABCG2 block	p47phox inh
Cn1cnnc1Sc1nc2ccccc2nc1NS(=O)(=O)c1ccccc1	-0.8	-9.2	i	62.2*	-9.4	-8.1
CCCCn1c(-c2ccoc2C)n[nH]c1=S	-0.8	5.3	i	-3.3	-1.6	-4.4
Cc1cc(C(F)(F)F)nn1CC(=O)NNC(=S)Nc1ccc(Cl)cc1	0.6	0.0	i	90.7*	4.5	-6.9
O=S(=O)(Cc1ccccc1)N=Nc1c(O)[nH]c2ccc(Br)cc12	·	·	i	65.4*	·	6.6
COCCNCCCCOc1ccc(Br)cc1C	0.2	-11.2	i	11.2	0.4	14.8
C=CC(C)n1c(Br)nc2c1c(=O)[nH]c(=O)n2C (stereo not drawn)	-0.4	-4.0	i	3.6	-0.3	-5.3
COc1ccc(-c2cc(-c3n[nH]c(=S)n3-c3ccccc3OC)[nH]n2)cc1	-0.6	-6.5	i	67.2*	-4.4	-2.7
O=C(CN1c2ccccc2S(=O)(=O)c2ccccc21)Nc1ccccc1F	·	·	·	16.9	·	·
CCOC(=O)c1sc(N)c(C#N)c1CSc1nnc(C2CCCCC2)n1N	-0.7	-7.3	i	87.5*	11.9	-13.5
COC(=O)c1c(NS(=O)(=O)Cc2ccccc2)sc2c1CCCC2	-0.5	-12.4	i	71.0*	-2.0	-5.1
CCN(CC)CCNC(=O)C(=O)NCC1OCCN1S(=O)(=O)c1ccc2c(c1)OCCO2 (stereo not drawn)	0.2	-8.0	i	19.5	0.1	-0.2
Cc1c(Nc2nc3ccccc3nc2NS(=O)(=O)c2ccccc2)c(=O)n(-c2ccccc2)n1C	-0.1	-4.6	i	14.8	-1.0	0.3
CC1=C(C(=O)OC(C)C)C(c2coc3ccccc3c2=O)C2=C(CCCC2=O)N1 (stereo not drawn)	1.5	1.3	i	4.6	3.4	-14.1
COc1ccc(-c2ccc(C(c3c(C)[nH][nH]c3=O)c3c(C)[nH][nH]c3=O)o2)c([N+](=O)[O-])c1	-0.4	-0.1	i	10.5	0.0	42.5*
CC(=O)C1=NN(c2ccccc2)C(c2ccc3c(c2)OCO3)N1c1ccc(N2CCOCC2)cc1 (stereo not drawn)	0.1	-9.7	i	3.2	0.2	-9.9
O=C(c1cccn2c(=O)c3cc4ccccc4cc3nc12)N1CCN(c2ccccc2)CC1	0.8	3.8	·	100.3*	1.7	-9.3
COc1ccc(/C=N/NC(=O)c2ccc(CN3c4cccc5cccc(c45)S3(=O)=O)cc2)cc1	-0.5	-0.3	i	-12.3	-15.8	-22.3
O=C(NCCCc1ccccc1)C1CC(=O)N(c2ccc3c(c2)OCCO3)C1 (stereo not drawn)	1.0	-5.1	i	-22.9	26.6	-8.6
Cc1sc2c(c1C)C(=O)NC(c1cccc(O)c1)N2 (stereo not drawn)	-0.1	18.0	i	100.3*	15.2	-23.5
Cc1cc(C(=O)CSc2nnc(-c3cccnc3)n2-c2ccccc2)c(C)n1CC1CCCO1 (stereo not drawn)	1.1	-4.2	i	74.2*	2.4	-14.7
O=C(Nc1cc(C(F)(F)F)ccc1N1CCOCC1)c1cccs1	0.1	6.1	i	-2.6	2.2	-24.5
CCc1cccc(NC(=O)C2CCCN(c3ncnc4c3nc3n4CCCCC3)C2)c1 (stereo not drawn)	·	·	·	62.9*	·	·
Cc1ccccc1-c1cc(C(=O)N/N=C/c2cccnc2)c2ccccc2n1	·	·	·	65.8*	·	·
COc1ccccc1Nc1nc(-c2sc(NC(=O)c3ccc([N+](=O)[O-])cc3)nc2C)cs1	-1.5	-3.6	·	-113.3	-4.5	-6.3
Cn1nc(-c2ccccc2)cc1NC(=O)C1CCCCC1	·	·	i	55.7	·	-9.7
O=C(Nc1cccnc1)C1CCCN(c2ncnc3c2nc2n3CCCCC2)C1 (stereo not drawn)	·	·	·	54.7	·	·
O=C1NC(=S)S/C1=C1\Sc2ccccc2N1CCCS(=O)(=O)O	-2.1	10.3	i	71.5*	-14.6	-17.7
O=C(NCc1ccc2c(c1)OCO2)C1CC(=O)N(C2CCCC2)C1 (stereo not drawn)	0.9	-2.8	i	63.9*	6.0	-16.7
